ChEMBL document CHEMBL1155885, “Discovery and optimization of pyridazinone non-nucleoside inhibitors of HIV-1 reverse transcriptase” (Bioorg Med Chem Lett, 2008)

Assays:
[1] = molecular target: T1, Human immunodeficiency virus type 1 reverse transcriptase (Human immunodeficiency virus 1, UniProt Q72547); test: Inhibition of HIV1 wild-type reverse transcriptase by scintillation counting assay
Cytochrome P450 3A4 = Cytochrome P450 3A4 (Homo sapiens, UniProt P08684); test: Inhibition of recombinant CYP3A4; assay type: ADME
Method in brief: (§1)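 Fluorogenic assay using 7-benzyloxy-4-(trifluoromethyl)-coumarin as substrate; IC50 reported in micromolar.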

[2] = molecular target: Human immunodeficiency virus type 1 reverse transcriptase (Human immunodeficiency virus 1, UniProt Q72547, K103N); test: Inhibition of HIV1 reverse transcriptase K103N mutant by scintillation counting assay
[3] = molecular target: Human immunodeficiency virus type 1 reverse transcriptase (Human immunodeficiency virus 1, UniProt Q72547, Y181C); test: Inhibition of HIV1 reverse transcriptase Y181C mutant by scintillation counting assay
Cytochrome P450 2C19 = Cytochrome P450 2C19 (Homo sapiens, UniProt P33261); test: Inhibition of CYP2C19; assay type: ADME; method in brief: as §1
[4] = tested on: Human immunodeficiency virus 1; test: Antiviral activity against HIV1 with reverse transcriptase K103N/Y181C mutation in human MT4 cells assessed as reduction of virus-induced cytopathic effect; assay type: functional, organism-based; conditions: Human immunodeficiency virus 1, MT4
Method in brief: (§2)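 MT4 cells infected with HIV-1 and incubated with compound in the presence of 10% fetal bovine serum. Read-out is the reduction of virus-induced cytopathic effect. EC50 derived; each value is the mean of at least two independent assays.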

[5] = Half life in dog at 2.5 mg/kg, iv; assay type: ADME, organism-based, Canis lupus familiaris; design: dose 2.5 mg/kg, route intravenous; conditions: in vivo
[6] = tested on: Human immunodeficiency virus 1; test: Antiviral activity against HIV1 in human MT4 cells assessed as reduction of viral-induced cytopathic effect in presence of human serum; assay type: functional, organism-based; conditions: Human immunodeficiency virus 1, MT4
Method in brief: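 HIV-1-infected MT4 cells incubated with compound in presence of 40% human serum; reduction of viral cytopathic effect measured; EC50 derived.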

[7] = tested on: Human immunodeficiency virus 1; test: Antiviral activity against HIV1 with reverse transcriptase G190A mutation in human MT4 cells assessed as reduction of virus-induced cytopathic effect; assay type: functional, organism-based; conditions: Human immunodeficiency virus 1, MT4; method in brief: as §2
Cytochrome P450 2C9 = Cytochrome P450 2C9 (Homo sapiens, UniProt P11712); test: Inhibition of CYP2C9; assay type: ADME; method in brief: as §1
Cytochrome P450 2D6 = Cytochrome P450 2D6 (Homo sapiens, UniProt P10635); test: Inhibition of CYP2D6; assay type: ADME; method in brief: as §1
[8] = Bioavailability in rat at 2.5 mg/kg, iv; assay type: ADME, organism-based; conditions: in vivo
Method in brief: (§3)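 Rats given 2.5 mg/kg intravenously; half-life determined; apparent oral bioavailability calculated relative to oral dosing.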

[9] = tested on: Human immunodeficiency virus 1; test: Antiviral activity against HIV1 with reverse transcriptase K103N/L100I mutation in human MT4 cells assessed as reduction of virus-induced cytopathic effect; assay type: functional, organism-based; conditions: Human immunodeficiency virus 1, MT4; method in brief: as §2
[10] = molecular target: T1, Human immunodeficiency virus type 1 reverse transcriptase; test: Binding affinity to HIV1 wild-type reverse transcriptase by surface plasmon resonance spectroscopy
[11] = Half life in rat at 2.5 mg/kg, iv; assay type: ADME, organism-based; design: dose 2.5 mg/kg, route intravenous; conditions: in vivo; method in brief: as §3
Canis familiaris = test: AUC in dog at 5 mg/kg, po; assay type: ADME, organism-based, Canis lupus familiaris, Plasma; design: dose 5 mg/kg, route oral; conditions: in vivo
Cytochrome P450 1A2 = molecular target: T2, Cytochrome P450 1A2 (Homo sapiens, UniProt P05177); test: Inhibition of CYP1A2; assay type: ADME; method in brief: as §1
T2 sequence (P05177 whole entry): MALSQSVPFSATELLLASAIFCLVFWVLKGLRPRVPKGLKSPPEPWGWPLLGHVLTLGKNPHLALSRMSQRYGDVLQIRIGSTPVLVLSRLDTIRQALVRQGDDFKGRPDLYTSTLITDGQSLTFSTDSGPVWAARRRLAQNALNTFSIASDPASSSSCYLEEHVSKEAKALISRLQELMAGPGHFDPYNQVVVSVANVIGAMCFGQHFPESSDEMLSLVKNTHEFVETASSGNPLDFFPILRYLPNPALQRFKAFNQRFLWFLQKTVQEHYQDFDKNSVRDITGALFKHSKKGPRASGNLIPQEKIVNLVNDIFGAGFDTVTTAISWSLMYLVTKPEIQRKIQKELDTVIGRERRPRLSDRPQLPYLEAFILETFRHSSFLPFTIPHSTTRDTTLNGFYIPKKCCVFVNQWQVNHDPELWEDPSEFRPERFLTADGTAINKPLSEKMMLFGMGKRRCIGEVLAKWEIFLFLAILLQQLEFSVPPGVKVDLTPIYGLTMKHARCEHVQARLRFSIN

[12] = Cmax in dog at 5 mg/kg, po; assay type: ADME, organism-based, Canis lupus familiaris; design: dose 5 mg/kg, route oral; conditions: in vivo
[13] = Cmax in rat at 5 mg/kg, po; assay type: ADME, organism-based; design: dose 5 mg/kg, route oral; conditions: in vivo
Method in brief: (§4)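 Rats dosed orally at 5 mg/kg; plasma Cmax and AUC determined.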

[14] = Bioavailability in dog at 2.5 mg/kg, iv; assay type: ADME, organism-based, Canis lupus familiaris; conditions: in vivo
Rattus norvegicus = test: AUC in rat at 5 mg/kg, po; assay type: ADME, organism-based, Plasma; design: dose 5 mg/kg, route oral; conditions: in vivo; method in brief: as §4
[15] = tested on: Human immunodeficiency virus 1; test: Antiviral activity against HIV1 in human MT4 cells assessed as reduction of viral-induced cytopathic effect; assay type: functional, organism-based; conditions: Human immunodeficiency virus 1, MT4
[16] = tested on: Human immunodeficiency virus 1; test: Antiviral activity against HIV1 with reverse transcriptase K103N mutation in human MT4 cells assessed as reduction of virus-induced cytopathic effect; assay type: functional, organism-based; conditions: Human immunodeficiency virus 1, MT4; method in brief: as §2
[17] = tested on: Human immunodeficiency virus 1; test: Antiviral activity against HIV1 with reverse transcriptase Y181C mutation in human MT4 cells assessed as reduction of virus-induced cytopathic effect; assay type: functional, organism-based; conditions: Human immunodeficiency virus 1, MT4; method in brief: as §2

Sequence of Cytochrome P450 3A4 (P08684 whole entry): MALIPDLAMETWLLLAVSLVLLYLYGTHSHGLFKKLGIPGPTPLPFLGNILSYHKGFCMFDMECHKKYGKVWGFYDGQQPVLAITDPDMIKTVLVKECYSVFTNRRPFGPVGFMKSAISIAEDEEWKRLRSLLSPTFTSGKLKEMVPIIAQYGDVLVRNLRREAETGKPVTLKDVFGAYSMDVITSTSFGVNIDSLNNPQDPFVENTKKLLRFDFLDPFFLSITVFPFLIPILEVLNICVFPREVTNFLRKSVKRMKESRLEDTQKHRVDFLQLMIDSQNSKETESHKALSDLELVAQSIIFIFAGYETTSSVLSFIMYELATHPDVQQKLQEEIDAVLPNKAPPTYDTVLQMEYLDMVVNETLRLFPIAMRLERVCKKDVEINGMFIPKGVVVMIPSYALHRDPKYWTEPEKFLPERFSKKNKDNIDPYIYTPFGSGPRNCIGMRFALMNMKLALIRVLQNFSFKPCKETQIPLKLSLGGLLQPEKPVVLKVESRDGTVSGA
Sequence of Cytochrome P450 2C9 (P11712 whole entry): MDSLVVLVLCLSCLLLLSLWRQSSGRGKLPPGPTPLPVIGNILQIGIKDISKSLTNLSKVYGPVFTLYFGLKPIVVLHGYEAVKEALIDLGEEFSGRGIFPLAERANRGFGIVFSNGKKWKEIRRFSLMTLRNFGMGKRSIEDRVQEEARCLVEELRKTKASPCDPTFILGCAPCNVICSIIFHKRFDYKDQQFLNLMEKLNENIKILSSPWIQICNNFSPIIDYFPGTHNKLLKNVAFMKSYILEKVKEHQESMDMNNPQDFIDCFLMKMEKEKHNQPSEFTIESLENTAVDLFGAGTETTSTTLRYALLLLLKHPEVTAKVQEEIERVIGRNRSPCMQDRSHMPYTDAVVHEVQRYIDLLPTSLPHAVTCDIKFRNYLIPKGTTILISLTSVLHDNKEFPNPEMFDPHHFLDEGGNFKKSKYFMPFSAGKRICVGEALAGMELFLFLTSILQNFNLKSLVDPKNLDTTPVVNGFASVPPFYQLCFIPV
Sequence of Cytochrome P450 2C19 (P33261 whole entry): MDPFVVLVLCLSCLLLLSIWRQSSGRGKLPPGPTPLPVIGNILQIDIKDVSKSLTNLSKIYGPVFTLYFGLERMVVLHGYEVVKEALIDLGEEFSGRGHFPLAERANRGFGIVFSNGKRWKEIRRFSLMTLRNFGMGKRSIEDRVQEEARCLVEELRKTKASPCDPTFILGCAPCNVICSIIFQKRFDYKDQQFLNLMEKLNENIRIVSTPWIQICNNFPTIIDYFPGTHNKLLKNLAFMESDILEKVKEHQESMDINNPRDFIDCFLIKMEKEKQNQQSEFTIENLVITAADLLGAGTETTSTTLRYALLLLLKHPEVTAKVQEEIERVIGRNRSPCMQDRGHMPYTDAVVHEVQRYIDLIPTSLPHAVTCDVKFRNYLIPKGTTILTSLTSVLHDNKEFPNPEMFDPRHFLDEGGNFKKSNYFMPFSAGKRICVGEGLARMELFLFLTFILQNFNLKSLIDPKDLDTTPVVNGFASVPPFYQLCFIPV
Sequence of Cytochrome P450 2D6 (P10635 whole entry): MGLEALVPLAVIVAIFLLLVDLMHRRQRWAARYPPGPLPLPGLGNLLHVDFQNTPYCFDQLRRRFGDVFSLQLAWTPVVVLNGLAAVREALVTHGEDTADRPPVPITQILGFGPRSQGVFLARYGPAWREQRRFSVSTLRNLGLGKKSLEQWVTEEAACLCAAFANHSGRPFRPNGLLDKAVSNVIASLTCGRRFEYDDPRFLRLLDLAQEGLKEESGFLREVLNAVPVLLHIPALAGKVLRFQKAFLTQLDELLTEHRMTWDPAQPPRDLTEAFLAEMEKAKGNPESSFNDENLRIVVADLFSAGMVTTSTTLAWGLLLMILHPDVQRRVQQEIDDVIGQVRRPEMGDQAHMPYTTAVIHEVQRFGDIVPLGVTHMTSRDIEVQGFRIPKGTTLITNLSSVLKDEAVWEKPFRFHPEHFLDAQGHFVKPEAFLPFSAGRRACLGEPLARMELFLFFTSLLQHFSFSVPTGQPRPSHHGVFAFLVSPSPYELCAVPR

O=C(c1cccc(Cl)c1)c1cc(Cc2ccc(=O)[nH]n2)cc2ccoc12
IC50 [1]: 8200 nM
IC50 (Cytochrome P450 3A4): 600 nM

Cc1cc(Cc2ccc(Cl)c(Oc3ccccc3)c2)n[nH]c1=O
IC50 [1]: 360 nM
IC50 [2]: 920 nM
IC50 [3]: 2130 nM

O=c1ccc(Cc2cccc(Oc3cccc(Cl)c3)c2)n[nH]1
IC50 [1]: 21000 nM

Cc1cc(Cl)cc(Oc2cccc(Cc3ccc(=O)[nH]n3)c2)c1
IC50 [1]: 14000 nM

O=c1ccc(Cc2ccc(Cl)c(Oc3cccc(Cl)c3)c2)n[nH]1
IC50 [1]: 100 nM

Cc1cc(Cc2ccc(Cl)c(Oc3ccccc3)c2F)n[nH]c1=O
IC50 [1]: 20 nM
IC50 [2]: 50 nM
IC50 [3]: 210 nM

Cc1cc(Cc2ccc(Cl)c(Oc3cc(F)cc(C#N)c3)c2F)n[nH]c1=O
IC50 (Cytochrome P450 2C19): 21000 nM
EC50 [2]: 2 nM
EC50 [4]: 41 nM
half-life [5]: 6.4 h
EC50 [6]: 11 nM
EC50 [7]: 1 nM
IC50 (Cytochrome P450 2C9): 8000 nM
IC50 (Cytochrome P450 2D6): > 50000 nM
bioavailability [8]: 61%
EC50 [9]: 3 nM
Kd [10]: 8.4 nM
half-life [11]: 3.8 h
IC50 (Cytochrome P450 3A4): 24000 nM
AUC (Canis familiaris): 8.8 uM.hr/ml
IC50 (Cytochrome P450 1A2): > 50000 nM
Cmax [12]: 1470 nM
Cmax [13]: 2300 nM
bioavailability [14]: 34%
AUC (Rattus norvegicus): 22.4 uM.hr/ml

O=c1ccc(Cc2ccc(Cl)c(Oc3ccccc3)c2F)n[nH]1
IC50 [1]: 100 nM
IC50 [2]: 430 nM
IC50 [3]: 500 nM

O=c1ccc(Cc2cc(Cc3cccc(Cl)c3)c3occc3c2)n[nH]1
IC50 [1]: 3900 nM
IC50 (Cytochrome P450 3A4): 180 nM

O=c1ccc(Cc2ccc(Cl)c(Oc3ccccc3)c2)n[nH]1
IC50 [1]: 520 nM
IC50 [2]: 3350 nM
IC50 [3]: 5490 nM

O=C(c1ccc(Cl)cc1)c1cc(Cc2ccc(=O)[nH]n2)cc2ccoc12
IC50 [1]: 400 nM
EC50 [15]: 80 nM
IC50 [2]: 260 nM
EC50 [16]: 70 nM
IC50 [3]: 360 nM
EC50 [17]: 210 nM

O=c1ccc(Cc2cc(Oc3cccc(Cl)c3)c3occc3c2)n[nH]1
IC50 [1]: 1000 nM
IC50 (Cytochrome P450 3A4): 410 nM

COc1cc(C#N)cc(Oc2c(Cl)ccc(Cc3cc(C)c(=O)[nH]n3)c2F)c1
EC50 [4]: 31 nM
EC50 [6]: 15 nM
EC50 [7]: 1 nM
EC50 [9]: 2 nM

Cc1ccc(Cc2ccc(=O)[nH]n2)cc1Oc1cccc(Cl)c1
IC50 [1]: 640 nM

Cc1cc(Cc2ccc(Cl)c(Oc3cc(C#N)cc(C#N)c3)c2F)n[nH]c1=O
EC50 [2]: 2 nM
EC50 [4]: 19 nM
EC50 [6]: 7 nM
EC50 [7]: 1 nM

O=C1Nc2ccc(Cl)cc2C(C#CC2CC2)(C(F)(F)F)O1 (single isomer, unassigned) [EFAVIRENZ]
EC50 [4]: 83 nM
EC50 [6]: 19 nM
EC50 [7]: 6 nM
EC50 [9]: > 500 nM
